Assay [1] addresses T1, NUAK family SNF1-like kinase 1 (Homo sapiens) (UniProt O60285).
T1 sequence (whole entry): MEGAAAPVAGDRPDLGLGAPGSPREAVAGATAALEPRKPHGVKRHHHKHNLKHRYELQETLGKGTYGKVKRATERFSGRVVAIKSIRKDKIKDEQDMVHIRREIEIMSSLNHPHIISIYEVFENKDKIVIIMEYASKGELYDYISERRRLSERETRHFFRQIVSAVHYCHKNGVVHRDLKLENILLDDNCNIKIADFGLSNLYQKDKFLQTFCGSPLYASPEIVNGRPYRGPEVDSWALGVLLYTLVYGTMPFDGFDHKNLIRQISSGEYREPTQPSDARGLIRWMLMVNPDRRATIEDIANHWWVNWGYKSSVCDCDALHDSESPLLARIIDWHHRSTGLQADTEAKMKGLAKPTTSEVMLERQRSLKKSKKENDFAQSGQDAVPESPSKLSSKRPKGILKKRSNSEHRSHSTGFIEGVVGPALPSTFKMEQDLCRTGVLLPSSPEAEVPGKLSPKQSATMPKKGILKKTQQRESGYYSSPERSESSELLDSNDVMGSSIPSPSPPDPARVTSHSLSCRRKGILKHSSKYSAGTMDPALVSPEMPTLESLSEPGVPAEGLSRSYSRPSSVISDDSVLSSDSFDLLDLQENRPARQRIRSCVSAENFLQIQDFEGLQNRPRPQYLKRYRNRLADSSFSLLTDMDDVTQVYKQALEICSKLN
Nature of the assay: Inhibition of ARK5 at 10 uM.

Assay [2] addresses Angiopoietin-1 receptor (Homo sapiens) (UniProt Q02763). Nature of the assay: Inhibition of TIE2 at 10 uM.
Another assay concerns MDA-MB-435. The assay is described as follows: Antitumor activity against human MDA-MB435 cells after 48 hrs by sulforhodamine B protein assay. The assay is classed as functional. The following applies: MDA-MB-435, 48 h. The gist of the method:
(§1)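 Part of the NCI 60-cell-line screen. Compounds tested at five concentrations (10^-8 to 10^-4 M) with continuous exposure for 48 h. Cell growth read by sulforhodamine B protein assay, with percent growth from optical density of treated versus untreated control cultures. GI50 is the concentration giving 50% net growth inhibition.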

Assay [3] concerns the target Insulin-like growth factor 1 receptor (Homo sapiens) (UniProt P08069). Nature of the assay: Inhibition of IGF1R at 10 uM.
The next assay relates to K562. Nature of the assay: Antitumor activity against human K562 cells after 48 hrs by sulforhodamine B protein assay. The assay is classed as functional. Conditions: K562, 48 h. Put shortly:
as §1

The species named for assay [4] is Homo sapiens. Nature of the assay: Inhibition of CDK4/cyclinD1 at 10 uM.
Assay [5] deals with T2, Vascular endothelial growth factor receptor 3 (Homo sapiens, UniProt P35916). The assay is described as follows: Inhibition of VEGFR3 at 10 uM.
Assay [6] concerns the target T3, Serine/threonine-protein kinase PLK4 (Homo sapiens) (UniProt O00444).
T3 sequence (whole entry): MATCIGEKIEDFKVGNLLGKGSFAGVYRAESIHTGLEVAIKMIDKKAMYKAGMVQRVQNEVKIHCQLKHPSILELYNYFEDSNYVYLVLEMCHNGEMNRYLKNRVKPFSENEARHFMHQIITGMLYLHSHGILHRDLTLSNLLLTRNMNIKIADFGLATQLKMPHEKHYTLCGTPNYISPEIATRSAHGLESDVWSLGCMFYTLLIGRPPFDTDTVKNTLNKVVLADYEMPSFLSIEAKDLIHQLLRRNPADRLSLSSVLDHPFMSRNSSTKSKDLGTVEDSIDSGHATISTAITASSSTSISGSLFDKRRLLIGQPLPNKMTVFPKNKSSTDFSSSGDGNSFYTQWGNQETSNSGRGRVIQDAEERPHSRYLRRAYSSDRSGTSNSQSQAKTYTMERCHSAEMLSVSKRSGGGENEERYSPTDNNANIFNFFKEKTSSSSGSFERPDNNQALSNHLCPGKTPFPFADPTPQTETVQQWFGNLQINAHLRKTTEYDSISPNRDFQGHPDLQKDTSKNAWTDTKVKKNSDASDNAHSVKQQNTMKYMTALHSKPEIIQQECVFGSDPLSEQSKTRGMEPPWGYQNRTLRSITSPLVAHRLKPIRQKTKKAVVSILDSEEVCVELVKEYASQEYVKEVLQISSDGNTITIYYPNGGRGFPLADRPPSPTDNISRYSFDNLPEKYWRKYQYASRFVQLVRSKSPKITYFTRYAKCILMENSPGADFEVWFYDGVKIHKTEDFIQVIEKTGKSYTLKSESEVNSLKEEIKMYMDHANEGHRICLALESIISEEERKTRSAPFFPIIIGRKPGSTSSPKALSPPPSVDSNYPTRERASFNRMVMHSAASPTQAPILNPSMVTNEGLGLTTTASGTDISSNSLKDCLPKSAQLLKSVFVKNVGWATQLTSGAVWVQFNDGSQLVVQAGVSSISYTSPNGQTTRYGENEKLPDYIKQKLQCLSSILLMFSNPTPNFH
Nature of the assay: Inhibition of SAK at 10 uM.

For assay [7], the target named is Receptor tyrosine-protein kinase erbB-2 (Homo sapiens) (UniProt P04626). The assay is described as follows: Inhibition of ERBB2 at 10 uM.
Assay [8] concerns the target Serine/threonine-protein kinase PAK 4 (Homo sapiens) (UniProt O96013). The assay is described as follows: Inhibition of PAK4 at 10 uM.
The species entered for assay [9] is Homo sapiens. The assay is described as follows: Inhibition of CK2-alpha1 at 10 uM.
The target of assay [10] is Epidermal growth factor receptor (Homo sapiens) (UniProt P00533). Nature of the assay: Inhibition of EGFR at 10 uM.
The target of assay [11] is T2, Vascular endothelial growth factor receptor 3. The assay is described as follows: Inhibition of VEGFR3.
The target in assay [12] is Cyclin-dependent kinase 4 (Homo sapiens, UniProt P11802). The assay is described as follows: Inhibition of CDK4.

We go through 14 molecules from ChEMBL document CHEMBL1139946, “1-Aryl-4,6-dihydropyrazolo[4,3-d][1]benzazepin-5(1H)-ones: a new class of antiproliferative agents with selectivity for human leukemia and breast cancer cell lines” (Eur J Med Chem, 2007).

Insulin-like growth factor 1 receptor (Homo sapiens), sequence (P08069 31-736 limits assumed): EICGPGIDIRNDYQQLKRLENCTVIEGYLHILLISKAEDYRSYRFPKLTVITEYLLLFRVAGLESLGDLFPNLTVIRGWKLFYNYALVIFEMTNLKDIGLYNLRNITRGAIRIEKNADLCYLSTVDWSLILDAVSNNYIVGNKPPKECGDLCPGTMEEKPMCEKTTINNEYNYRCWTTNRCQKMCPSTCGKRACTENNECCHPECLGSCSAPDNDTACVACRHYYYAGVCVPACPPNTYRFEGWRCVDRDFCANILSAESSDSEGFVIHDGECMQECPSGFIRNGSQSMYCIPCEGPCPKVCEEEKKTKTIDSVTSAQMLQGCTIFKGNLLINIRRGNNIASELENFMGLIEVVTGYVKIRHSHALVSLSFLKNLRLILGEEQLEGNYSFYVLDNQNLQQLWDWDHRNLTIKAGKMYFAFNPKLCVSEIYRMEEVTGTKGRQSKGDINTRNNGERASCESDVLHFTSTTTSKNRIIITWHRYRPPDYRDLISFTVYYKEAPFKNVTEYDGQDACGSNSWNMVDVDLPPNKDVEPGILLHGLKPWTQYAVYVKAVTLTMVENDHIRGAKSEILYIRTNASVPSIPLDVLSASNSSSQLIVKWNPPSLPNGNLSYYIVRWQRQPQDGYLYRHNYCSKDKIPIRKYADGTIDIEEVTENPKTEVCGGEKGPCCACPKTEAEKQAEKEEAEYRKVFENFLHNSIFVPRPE
Insulin-like growth factor 1 receptor (Homo sapiens), sequence (P08069 741-1367 limits assumed): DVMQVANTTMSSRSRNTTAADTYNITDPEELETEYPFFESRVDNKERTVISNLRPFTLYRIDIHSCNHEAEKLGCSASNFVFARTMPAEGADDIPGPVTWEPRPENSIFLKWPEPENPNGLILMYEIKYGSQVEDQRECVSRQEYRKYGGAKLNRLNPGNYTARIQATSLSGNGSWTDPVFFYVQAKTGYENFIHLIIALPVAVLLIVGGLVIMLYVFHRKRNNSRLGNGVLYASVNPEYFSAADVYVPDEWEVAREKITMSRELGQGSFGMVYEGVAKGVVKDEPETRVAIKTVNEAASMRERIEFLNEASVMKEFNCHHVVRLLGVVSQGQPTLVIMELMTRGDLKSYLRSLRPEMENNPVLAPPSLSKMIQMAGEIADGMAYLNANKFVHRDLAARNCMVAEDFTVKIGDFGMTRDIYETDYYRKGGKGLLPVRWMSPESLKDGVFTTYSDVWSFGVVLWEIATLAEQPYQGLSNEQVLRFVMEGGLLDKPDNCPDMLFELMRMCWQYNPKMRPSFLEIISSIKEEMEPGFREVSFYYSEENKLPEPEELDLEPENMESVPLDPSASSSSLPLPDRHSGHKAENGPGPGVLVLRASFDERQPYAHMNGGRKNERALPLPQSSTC
Receptor tyrosine-protein kinase erbB-2 (Homo sapiens), sequence (P04626 whole entry): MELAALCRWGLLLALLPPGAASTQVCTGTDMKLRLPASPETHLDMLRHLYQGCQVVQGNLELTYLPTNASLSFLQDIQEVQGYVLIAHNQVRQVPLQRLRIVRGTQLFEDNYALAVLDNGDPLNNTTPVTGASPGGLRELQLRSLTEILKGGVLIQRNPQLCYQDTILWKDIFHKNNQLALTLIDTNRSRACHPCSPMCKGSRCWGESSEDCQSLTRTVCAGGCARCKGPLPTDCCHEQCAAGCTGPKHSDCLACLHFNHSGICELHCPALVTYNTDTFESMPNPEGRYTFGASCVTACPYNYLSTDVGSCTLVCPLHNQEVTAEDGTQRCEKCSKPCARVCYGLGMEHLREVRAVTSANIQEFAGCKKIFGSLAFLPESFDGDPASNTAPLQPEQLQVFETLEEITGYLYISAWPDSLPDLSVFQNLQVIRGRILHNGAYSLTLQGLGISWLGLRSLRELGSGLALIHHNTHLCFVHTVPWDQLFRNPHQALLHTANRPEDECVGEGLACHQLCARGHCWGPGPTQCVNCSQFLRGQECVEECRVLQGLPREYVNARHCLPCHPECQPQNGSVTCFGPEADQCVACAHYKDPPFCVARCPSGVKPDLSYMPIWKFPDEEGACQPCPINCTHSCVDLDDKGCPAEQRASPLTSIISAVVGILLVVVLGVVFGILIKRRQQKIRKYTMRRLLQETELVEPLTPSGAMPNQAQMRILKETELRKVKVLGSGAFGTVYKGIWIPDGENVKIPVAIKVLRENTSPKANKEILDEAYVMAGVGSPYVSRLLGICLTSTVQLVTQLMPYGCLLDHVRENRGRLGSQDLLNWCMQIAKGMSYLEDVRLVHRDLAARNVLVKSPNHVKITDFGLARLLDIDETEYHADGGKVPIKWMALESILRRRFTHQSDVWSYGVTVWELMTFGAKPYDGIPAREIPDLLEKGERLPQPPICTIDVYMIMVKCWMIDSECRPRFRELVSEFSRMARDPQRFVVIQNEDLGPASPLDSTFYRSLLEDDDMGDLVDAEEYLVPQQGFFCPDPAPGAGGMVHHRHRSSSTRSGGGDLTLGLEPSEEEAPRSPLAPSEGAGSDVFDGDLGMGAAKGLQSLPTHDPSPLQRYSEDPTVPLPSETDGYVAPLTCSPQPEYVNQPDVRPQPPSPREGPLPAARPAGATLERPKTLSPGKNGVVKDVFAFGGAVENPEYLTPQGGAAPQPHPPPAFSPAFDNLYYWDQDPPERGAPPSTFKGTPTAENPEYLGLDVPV
Serine/threonine-protein kinase PAK 4 (Homo sapiens), sequence (O96013 whole entry, looked up): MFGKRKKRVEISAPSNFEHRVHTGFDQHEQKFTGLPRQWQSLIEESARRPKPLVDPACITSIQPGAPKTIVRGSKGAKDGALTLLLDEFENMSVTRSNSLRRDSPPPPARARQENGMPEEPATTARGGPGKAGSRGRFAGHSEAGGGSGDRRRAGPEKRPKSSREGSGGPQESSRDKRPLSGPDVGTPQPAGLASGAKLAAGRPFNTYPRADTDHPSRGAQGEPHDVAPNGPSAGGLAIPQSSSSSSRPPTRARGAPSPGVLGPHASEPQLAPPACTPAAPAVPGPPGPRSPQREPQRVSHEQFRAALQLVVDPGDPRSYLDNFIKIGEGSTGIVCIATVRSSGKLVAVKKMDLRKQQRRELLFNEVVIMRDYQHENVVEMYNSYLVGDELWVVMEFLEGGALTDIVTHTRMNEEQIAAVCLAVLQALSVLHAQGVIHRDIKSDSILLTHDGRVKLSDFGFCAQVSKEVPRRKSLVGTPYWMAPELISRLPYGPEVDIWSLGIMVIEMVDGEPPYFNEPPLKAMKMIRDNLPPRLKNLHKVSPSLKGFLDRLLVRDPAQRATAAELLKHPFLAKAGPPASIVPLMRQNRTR
T2 sequence (P35916 whole entry): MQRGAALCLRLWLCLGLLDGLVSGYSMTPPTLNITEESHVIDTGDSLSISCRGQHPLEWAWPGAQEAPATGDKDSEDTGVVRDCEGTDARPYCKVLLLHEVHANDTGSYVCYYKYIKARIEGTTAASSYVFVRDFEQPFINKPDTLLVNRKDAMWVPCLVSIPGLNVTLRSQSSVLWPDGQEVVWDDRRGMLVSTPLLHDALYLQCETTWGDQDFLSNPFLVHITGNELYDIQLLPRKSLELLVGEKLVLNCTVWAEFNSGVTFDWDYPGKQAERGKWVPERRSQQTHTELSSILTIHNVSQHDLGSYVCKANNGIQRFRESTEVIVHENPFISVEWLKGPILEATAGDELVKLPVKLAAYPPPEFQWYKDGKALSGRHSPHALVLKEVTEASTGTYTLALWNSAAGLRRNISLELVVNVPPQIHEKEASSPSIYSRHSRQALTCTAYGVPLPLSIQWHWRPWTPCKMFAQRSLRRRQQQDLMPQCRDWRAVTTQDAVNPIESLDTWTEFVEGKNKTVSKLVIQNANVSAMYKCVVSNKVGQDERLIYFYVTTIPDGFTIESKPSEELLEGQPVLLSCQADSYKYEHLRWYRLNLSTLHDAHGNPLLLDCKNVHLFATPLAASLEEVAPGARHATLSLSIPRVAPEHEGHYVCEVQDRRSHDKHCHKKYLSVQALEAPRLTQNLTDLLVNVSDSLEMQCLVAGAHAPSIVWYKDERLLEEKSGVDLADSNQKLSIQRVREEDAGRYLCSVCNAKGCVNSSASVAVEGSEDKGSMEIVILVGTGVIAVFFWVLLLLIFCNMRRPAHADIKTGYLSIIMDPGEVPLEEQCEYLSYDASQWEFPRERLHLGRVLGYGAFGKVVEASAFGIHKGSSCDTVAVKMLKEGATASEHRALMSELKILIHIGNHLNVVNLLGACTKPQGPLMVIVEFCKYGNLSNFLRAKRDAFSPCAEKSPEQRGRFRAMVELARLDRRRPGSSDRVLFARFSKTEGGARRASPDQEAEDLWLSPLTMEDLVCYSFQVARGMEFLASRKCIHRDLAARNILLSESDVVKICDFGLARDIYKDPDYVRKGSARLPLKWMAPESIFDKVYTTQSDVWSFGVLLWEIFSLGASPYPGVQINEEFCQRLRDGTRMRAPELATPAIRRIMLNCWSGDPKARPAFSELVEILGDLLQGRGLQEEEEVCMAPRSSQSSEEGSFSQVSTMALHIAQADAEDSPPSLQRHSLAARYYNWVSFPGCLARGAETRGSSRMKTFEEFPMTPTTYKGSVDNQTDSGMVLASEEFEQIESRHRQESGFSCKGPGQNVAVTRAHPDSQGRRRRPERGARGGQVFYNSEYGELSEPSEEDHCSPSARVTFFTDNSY
Cyclin-dependent kinase 4, sequence (P11802 whole entry): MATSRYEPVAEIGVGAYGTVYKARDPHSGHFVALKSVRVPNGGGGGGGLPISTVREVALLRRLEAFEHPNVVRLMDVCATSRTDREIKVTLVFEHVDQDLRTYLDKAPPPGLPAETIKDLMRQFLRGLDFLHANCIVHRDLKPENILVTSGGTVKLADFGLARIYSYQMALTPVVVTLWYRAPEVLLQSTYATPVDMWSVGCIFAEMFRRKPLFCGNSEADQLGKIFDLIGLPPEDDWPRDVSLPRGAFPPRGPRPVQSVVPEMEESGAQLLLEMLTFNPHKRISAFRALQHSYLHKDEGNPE

For the molecule `O=C1Cc2cnn(-c3ccc(C(F)(F)F)cc3)c2-c2ccccc2N1`, the inhibition (in assay [1]; in assay [2]; in assay [3]; in the assay listed under Homo sapiens [4]; in [5]; in [6]) was < 40% each time. Moreover, the inhibition (in [7]; in assay [8]; in the assay filed under Homo sapiens [9]) was < 40% in each case. In addition, the GI50 – broadly, the concentration that inhibits growth by half – in the assay with MDA-MB-435 was determined as 11.2 µM; in the assay with K562, 12.6 µM.

Turning to `O=C1Cc2cnn(-c3ccc(F)cc3F)c2-c2ccccc2N1`, the inhibition (in assay [1]; in assay [2]; in [3]; in the assay listed under Homo sapiens [4]; in assay [5]; in [6]) was < 40% throughout. Further, the inhibition (in assay [7]; in [8]; in the assay filed under Homo sapiens [9]) was < 40% in each case.

As to `Cc1ccc(-n2ncc3c2-c2ccccc2NC(=O)C3)cc1`, the inhibition (in assay [1]; in assay [2]; in [3]; in the assay filed under Homo sapiens [4]; in [5]; in [6]) was < 40% throughout. Also, the inhibition (in assay [7]; in assay [8]; in the assay listed under Homo sapiens [9]) was < 40% throughout. For the same molecule, the figures for the GI50 in the assay with MDA-MB-435 and in the assay on K562 were 2.09 µM and 1.78 µM, respectively.

For the molecule `O=C1Cc2cnn(-c3ccccc3)c2-c2ccccc2N1`, the inhibition (in assay [1]; in [2]; in assay [3]; in the assay filed under Homo sapiens [4]; in assay [10]; in [5]) was < 40% each time. The inhibition (in [6]; in assay [7]; in [8]; in the assay listed under Homo sapiens [9]) was < 40% throughout.

Turning to `O=C1Cc2cnn(-c3ccccc3Cl)c2-c2ccccc2N1`, the inhibition (in [1]; in assay [2]; in assay [3]; in the assay listed under Homo sapiens [4]; in assay [5]; in [6]) was < 40% throughout. Besides, the inhibition (in [7]; in assay [8]; in the assay filed under Homo sapiens [9]) was < 40% throughout.

For `O=C1Cc2cnn(-c3cc(Cl)cc(Cl)c3)c2-c2ccccc2N1`, the inhibition (in assay [1]; in [2]; in [3]; in the assay listed under Homo sapiens [4]; in assay [5]; in [6]) was < 40% each time. Moreover, the inhibition (in assay [7]; in assay [8]; in the assay listed under Homo sapiens [9]) was < 40% throughout. The GI50 in the assay with MDA-MB-435 and in the assay on K562 was < 0.01 µM each time.

With `COc1ccc(-n2ncc3c2-c2ccccc2NC(=O)C3)cc1`, the inhibition (in assay [1]; in assay [2]; in [3]; in the assay filed under Homo sapiens [4]; in assay [5]; in assay [6]) was < 40% throughout. Besides, the inhibition (in assay [7]; in assay [8]; in the assay listed under Homo sapiens [9]) was < 40% in each case. Also, the GI50 in the assay on MDA-MB-435 turned out to be 0.025 µM; with K562, 0.35 µM.

As to `O=C1Cc2cnn(-c3ccccc3Br)c2-c2ccccc2N1`, the inhibition (in assay [1]; in assay [2]; in [3]; in the assay listed under Homo sapiens [4]; in assay [5]; in [6]) was < 40% each time. Further, the inhibition (in assay [7]; in [8]; in the assay listed under Homo sapiens [9]) was < 40% each time.

Consider `CC(C)(C)c1ccc(-n2ncc3c2-c2ccccc2NC(=O)C3)cc1`, for which the inhibition (in [1]; in [2]; in assay [3]; in the assay filed under Homo sapiens [4]; in [6]; in assay [7]) was < 40% in each case. Besides, the inhibition (in assay [8]; in the assay listed under Homo sapiens [9]) was < 40% in each case. Besides, the GI50 came out at 18.6 µM in the assay on MDA-MB-435 and 31.6 µM in the assay on K562. In addition, the concentration for half-maximal inhibition (IC50) – broadly, the midpoint of a concentration-inhibition curve – in assay [11] is > 10 µM.

With `O=C1Cc2cnn(-c3ccc([N+](=O)[O-])cc3)c2-c2ccccc2N1`, the inhibition (in [1]; in assay [2]; in [3]; in the assay listed under Homo sapiens [4]; in [5]; in assay [6]) was < 40% in each case. For the same molecule, the inhibition (in assay [7]; in [8]; in the assay listed under Homo sapiens [9]) was < 40% throughout.

For `O=C1Cc2cnn(-c3cccc(Cl)c3)c2-c2ccccc2N1`, the IC50 in assay [12] was > 10 µM. Besides, the inhibition (as a rule, the change of the read-out against control, counted positive when it falls) in assay [1] is < 40%; in [2], < 40%; in [3], < 40%; in the assay listed under Homo sapiens [4], > 40%; in assay [5], < 40%; in [6] it was < 40%. For the same molecule, the inhibition (in assay [7]; in assay [8]; in the assay listed under Homo sapiens [9]) was < 40% each time.

On to `Cc1ccccc1-n1ncc2c1-c1ccccc1NC(=O)C2`, for which the inhibition (in [1]; in assay [2]; in [3]; in the assay filed under Homo sapiens [4]; in assay [5]; in assay [6]) was < 40% in each case. In addition, the inhibition (in [7]; in assay [8]; in the assay filed under Homo sapiens [9]) was < 40% throughout.

`O=C1Cc2cnn(-c3ccc(Br)cc3)c2-c2ccccc2N1`: the inhibition (in [1]; in assay [2]; in [3]; in the assay filed under Homo sapiens [4]; in assay [5]; in assay [6]) was < 40% throughout. For the same molecule, the inhibition (in [7]; in assay [8]; in the assay listed under Homo sapiens [9]) was < 40% in each case. For the same molecule, the values for the GI50 in the assay with MDA-MB-435 and in the assay on K562 were 1.91 µM and 4.07 µM, respectively.

Consider `O=C1Cc2cnn(-c3ccccc3F)c2-c2ccccc2N1`, for which the inhibition (in assay [1]; in assay [2]; in [3]; in the assay filed under Homo sapiens [4]; in [5]; in [6]) was < 40% throughout. In addition, the inhibition (in assay [7]; in [8]; in the assay filed under Homo sapiens [9]) was < 40% each time.
